The values that follow come from PubChem BioAssay.

A short description of assay [1]: Her2 expression decrease, cell viability multiplex – SKBR3 breast tumor cells, AlphaScreen, ATP viability, primary screen (AID 461;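 active = Her2 level under about 52% in both replicate screens, with viability over 70% of control, limit read from the data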;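 as to Her2 level: lower value means less Her2 protein in the cells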;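 as to viability: percent of carrier control wells set as 100% viability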). The following applies: SKBR3 Her2 protein level, 18-24 h, measured here: SKBR3 viability, ATP luminescence, at 10 µM.
For assay [2], the target named is Receptor tyrosine-protein kinase erbB-2 (Homo sapiens) (UniProt P04626). Described as above. The note with it: 18-24 h, at 10 µM, stronger effect = lower value.
Sequence of Receptor tyrosine-protein kinase erbB-2 (Homo sapiens) (P04626 whole entry, looked up): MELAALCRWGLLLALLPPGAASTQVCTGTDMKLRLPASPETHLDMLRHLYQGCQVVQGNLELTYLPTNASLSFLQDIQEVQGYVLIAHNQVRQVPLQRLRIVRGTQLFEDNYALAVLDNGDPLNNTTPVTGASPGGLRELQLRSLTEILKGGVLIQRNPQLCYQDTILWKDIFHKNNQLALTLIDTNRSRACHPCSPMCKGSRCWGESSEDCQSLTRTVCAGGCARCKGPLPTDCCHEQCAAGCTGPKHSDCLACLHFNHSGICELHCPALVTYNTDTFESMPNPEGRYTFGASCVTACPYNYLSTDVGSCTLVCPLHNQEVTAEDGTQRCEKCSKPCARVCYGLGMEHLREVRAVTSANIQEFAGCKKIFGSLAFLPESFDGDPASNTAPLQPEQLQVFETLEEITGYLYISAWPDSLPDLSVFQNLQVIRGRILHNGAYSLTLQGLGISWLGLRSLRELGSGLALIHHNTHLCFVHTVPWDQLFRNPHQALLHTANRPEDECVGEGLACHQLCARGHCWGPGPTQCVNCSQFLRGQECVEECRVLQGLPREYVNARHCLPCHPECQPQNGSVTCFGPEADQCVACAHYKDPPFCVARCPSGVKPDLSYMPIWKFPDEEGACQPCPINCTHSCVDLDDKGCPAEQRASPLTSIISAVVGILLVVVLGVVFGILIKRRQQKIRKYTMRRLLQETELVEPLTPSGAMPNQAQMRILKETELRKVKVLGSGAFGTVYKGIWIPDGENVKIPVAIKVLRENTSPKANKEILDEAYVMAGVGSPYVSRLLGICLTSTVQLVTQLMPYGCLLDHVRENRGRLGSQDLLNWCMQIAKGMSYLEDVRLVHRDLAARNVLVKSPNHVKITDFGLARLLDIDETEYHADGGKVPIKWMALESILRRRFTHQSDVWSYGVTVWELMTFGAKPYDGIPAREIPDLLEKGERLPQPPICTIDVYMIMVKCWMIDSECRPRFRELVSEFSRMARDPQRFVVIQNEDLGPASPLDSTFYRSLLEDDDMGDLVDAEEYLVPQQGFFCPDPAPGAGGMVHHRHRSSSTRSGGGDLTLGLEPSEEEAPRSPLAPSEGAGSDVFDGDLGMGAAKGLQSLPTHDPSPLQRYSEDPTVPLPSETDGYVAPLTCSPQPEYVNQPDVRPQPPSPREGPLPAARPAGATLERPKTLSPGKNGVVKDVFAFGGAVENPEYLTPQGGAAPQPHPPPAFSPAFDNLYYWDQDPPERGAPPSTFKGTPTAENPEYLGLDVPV
Assay [3] in a line: reduced viability of SK-BR-3 breast cancer cells – cell-based, 24 h, human, pilot screen (AID 572;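 active = viability at or below 10% of carrier control in both of two separate runs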;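 also: compound exposure lasted between 18 and 24 h rather than exactly 24 h; 100% = carrier-treated control wells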). The note with it: SK-BR-3 viability, CellTiter-Glo luminescence, at 10 µM, stronger effect = lower value.
Assay [4] is described as follows: HUVEC growth inhibition – cell-based, human, primary screen (AID 575;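 active = viability at or below 30% in both replicate assays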;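 also: 100% = median of untreated cell wells with 0.1% DMSO on each plate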). The note with it: HUVEC proliferation, CellTiter-Glo luminescence, 72 h; at 10 µM; stronger effect = lower value. The method, boiled down:
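Material: primary human umbilical vein endothelial cells / Schedule: 72 h exposure, 37 °C, 5% CO2, 30 min RT equilibration / Signal: ATP-based CellTiter-Glo luminescent read / Read-out basis: percent of median DMSO-control luminescence / Control set: 32 DMSO-only cell-control wells (high), 32 MePR drug-control wells (low) per plate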

Assay [5] in a line: H69AR cell proliferation blockers – human, duplicate replicates, primary screen (AID 580).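 Also: 100% = mean luminescence of untreated wells and 0% = no signal.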 The note with it: H69AR lung tumor cells viability, ATP luminescence, 72 h; at 10 µM; stronger effect = lower value.
Assay [6] in a line: MRP1 drug-resistance reversers in H69AR cells – cell-based, doxorubicin co-treatment, pilot screen (AID 601;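 active = viability loss from added drug above about 55%, and viability with drug at most 40%, in both replicates, limit read from the data, passing the limit was not always enough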). The following applies: CellTiter-Glo, 72 h, at 10 µM; for differential viability (reversal): stronger effect = higher value.
Assay [7] in a line: yeast transport mutant growth inhibition pilot in 384-well plates, post-Golgi transport modulator project (AID 636; in the data active = inhibition above about 31%). The following applies: absorbance 615 nm, about 18 h, stronger effect = higher value.
Assay [8] can be described thus: growth suppression of yeast trafficking mutant, preliminary HTS, modulators of trafficking downstream of Golgi apparatus project, 1536-format plate, OD 615 nm (AID 637; in the data active = inhibition above about 30%). The note with it: yeast transport mutant growth, absorbance 615 nm, 18 h; stronger effect = higher value.
Where [9] appears, read: H69AR cells + 2 uM doxorubicin, measured here: viability with 2 uM doxorubicin, stronger effect = lower value.
The mark [10] stands for this setting: H69AR cells, compound alone cytotoxicity.

The source made the active and inactive calls.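 The calls were made as follows, unless noted: active = viability at or under a set limit in both replicates, limit being median viability minus 3 SD (cut at about 48% in these data, passing the limit was not always enough); inconclusive = at or under the limit in just one replicate; inactive = at or above the limit in both replicates.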

As for `O=S(=O)(NCCc1ccccc1F)c1cccc(S(=O)(=O)N2CCOCC2)c1`, the viability in assay [1] was 87%; in assay [3], 87% (inactive); in assay [4], 96.8% (inactive); in assay [5], 97.5% (inactive); in assay [6] (setting [9]) it was 88.2%; in assay [6] (setting [10]), 97.5%. The Her2 level in assay [2] is 94.5% (inactive). Further, the differential viability (reversal) in assay [6] (H69AR cells + 2 uM doxorubicin) is 9.29% (inactive). Further, the results for the inhibition in assay [7] and in assay [8] were -3.42% (inactive) and 3.77% (inactive), respectively.
As to `CCOc1ccc(C(C)=O)cc1COc1ccc(-n2cnnn2)cc1`, the viability in assay [1] was 99%; in assay [3], 99% (inactive); in assay [4] it was 111% (inactive); in assay [5], 77.2% (inactive); in assay [6] (setting [9]), 79.8%; in assay [6] (setting [10]), 77.2%. Moreover, the Her2 level in assay [2] was 108% (inactive). Moreover, the differential viability (reversal) in assay [6] (H69AR cells + 2 uM doxorubicin) was -2.58% (inactive). For the same molecule, the values for the inhibition in assay [7] and in assay [8] were -4% (inactive) and -8.52% (inactive), respectively.
On to `COCCn1c(SCC(=O)Nc2nnc(C)s2)nnc1-c1c[nH]c2ccccc12`, for which the viability was 104% in assay [1]; 104% (inactive) in assay [3]; 111% (inactive) in assay [4]; 103% (inactive) in assay [5]; 88.6% in assay [6] (setting [9]); 103% in assay [6] (setting [10]). The Her2 level in assay [2] is 84% (inactive). In addition, the differential viability (reversal) in assay [6] (H69AR cells + 2 uM doxorubicin) was 14.8% (inactive). In addition, the inhibition in assay [7] is -1.71% (inactive); in assay [8] it was -6% (inactive).
In the case of `COc1ccc(C)cc1NC(=O)CSc1nnnn1Cc1ccccc1`, the viability is 83% in assay [1]; 83% (inactive) in assay [3]; 82.1% (inactive) in assay [4]; 96.8% (inactive) in assay [5]; 90.8% in assay [6] (setting [9]); 96.8% in assay [6] (setting [10]). Besides, the Her2 level in assay [2] was 96.5% (inactive). In addition, the differential viability (reversal) in assay [6] (H69AR cells + 2 uM doxorubicin) is 6% (inactive). The inhibition in assay [7] was -1.49% (inactive); in assay [8], -2.62% (inactive).
As for `CCOC(=O)C(NC(=O)c1ccccc1)(Nc1cc(C)on1)C(F)(F)F` (stereo not given), the viability in assay [1] was 106%; in assay [3] it was 106% (inactive); in assay [4], 101% (inactive); in assay [5] it was 97.7% (inactive); in assay [6] (setting [9]), 86.6%; in assay [6] (setting [10]) it was 97.7%. Also, in assay [2], the Her2 level is 90.5% (inactive). Also, the differential viability (reversal) in assay [6] (H69AR cells + 2 uM doxorubicin) was 11.1% (inactive). Also, the inhibition was -0.93% (inactive) in assay [7] and -1.61% (inactive) in assay [8].
For the molecule `NC(=O)CSc1nnc(-c2cc3ccccc3o2)n1Cc1ccccc1`, the viability in assay [1] was 92.5%; in assay [3], 92.5% (inactive); in assay [4], 104% (inactive); in assay [5] it was 90.3% (inactive); in assay [6] (setting [9]) it was 91.8%; in assay [6] (setting [10]) it was 90.3%. Besides, in assay [2], the Her2 level is 81.5% (inactive). Moreover, the differential viability (reversal) in assay [6] (H69AR cells + 2 uM doxorubicin) is -1.59% (inactive). Also, the inhibition in assay [7] is -6.05% (inactive); in assay [8] it was 0.67% (inactive).
For the molecule `CCOc1ccc(NC(=O)c2ccccc2O)cc1`, the viability in assay [1] is 87.5%; in assay [3], 87.5% (inactive); in assay [4], 90.4% (inactive); in assay [5] it was 101% (inactive); in assay [6] (setting [9]), 90.5%; in assay [6] (setting [10]) it was 101%. In addition, the Her2 level in assay [2] is 87.5% (inactive). Moreover, in assay [6] (H69AR cells + 2 uM doxorubicin), the differential viability (reversal) was 10.1% (inactive). The inhibition is -1.22% (inactive) in assay [7] and -2.7% (inactive) in assay [8].
In the case of `COc1ccc(S(=O)(=O)NCCC(=O)NC2CCCCCCC2)cc1`, the viability in assay [1] was 108%; in assay [3] it was 108% (inactive); in assay [4], 105% (inactive); in assay [5], 88.6% (inactive); in assay [6] (setting [9]), 86.3%; in assay [6] (setting [10]), 88.6%. In addition, in assay [2], the Her2 level is 85.5% (inactive). Besides, the differential viability (reversal) in assay [6] (H69AR cells + 2 uM doxorubicin) was 2.31% (inactive). For the same molecule, the inhibition in assay [7] is 0% (inactive); in assay [8], -8.2% (inactive).
For `COc1ccc(N(CC(=O)NCCSC(C)(C)C)S(C)(=O)=O)c(OC)c1`, the viability in assay [1] was 91%; in assay [3], 91% (inactive); in assay [4], 106% (inactive); in assay [5], 92.8% (inactive); in assay [6] (setting [9]), 101%; in assay [6] (setting [10]), 92.8%. In addition, the Her2 level in assay [2] was 97.5% (inactive). Also, the differential viability (reversal) in assay [6] (H69AR cells + 2 uM doxorubicin) is -8.27% (inactive). For the same molecule, the inhibition was 1.04% (inactive) in assay [7] and 2.62% (inactive) in assay [8].
In the case of `COc1ccccc1OCCSc1nc2ccccc2c(=O)[nH]1`, the viability in assay [1] is 81.5%; in assay [3], 81.5% (inactive); in assay [4], 84.6% (inactive); in assay [5], 95.2% (inactive); in assay [6] (setting [9]) it was 80.1%; in assay [6] (setting [10]), 95.2%. Also, the Her2 level in assay [2] was 105% (inactive). Moreover, the differential viability (reversal) in assay [6] (H69AR cells + 2 uM doxorubicin) is 15.1% (inactive). Besides, the inhibition in assay [7] was -3.97% (inactive); in assay [8], -4% (inactive).
Take `c1ccc(CN2C3=NCCCN3c3ccccc32)cc1`: the viability in assay [1] was 79%; in assay [3] it was 79% (inactive); in assay [4] it was 82.9% (inactive); in assay [5] it was 91.2% (inactive); in assay [6] (setting [9]), 83%; in assay [6] (setting [10]), 91.2%. Besides, in assay [2], the Her2 level was 84% (inactive). The differential viability (reversal) in assay [6] (H69AR cells + 2 uM doxorubicin) is 8.3% (inactive). Moreover, the inhibition in assay [7] was -1.43% (inactive); in assay [8], -3.65% (inactive).
`CC(=O)c1cccc(NC(=O)N2C3CCC2CC(O)(c2cccnc2)C3)c1` (stereo not given): the viability in assay [1] was 102%; in assay [3], 102% (inactive); in assay [4], 100% (inactive); in assay [5] it was 106% (inactive); in assay [6] (setting [9]), 96.7%; in assay [6] (setting [10]), 106%. Moreover, in assay [2], the Her2 level is 98.5% (inactive). Moreover, the differential viability (reversal) in assay [6] (H69AR cells + 2 uM doxorubicin) is 9.59% (inactive). Also, the inhibition was 0.41% (inactive) in assay [7] and -5.83% (inactive) in assay [8].
`CN(CCC#N)C(=O)COC(=O)c1ccc(Cl)c(S(N)(=O)=O)c1`: the viability in assay [1] was 104%; in assay [3], 104% (inactive); in assay [4] it was 106% (inactive); in assay [5] it was 95.9% (inactive); in assay [6] (setting [9]) it was 88.8%; in assay [6] (setting [10]) it was 95.9%. Also, in assay [2], the Her2 level was 97.5% (inactive). Moreover, in assay [6] (H69AR cells + 2 uM doxorubicin), the differential viability (reversal) was 7.13% (inactive). The inhibition was -4.93% (inactive) in assay [7] and 3.71% (inactive) in assay [8].
Regarding `CCOC(=O)N1CCC(NC(=O)c2ccc3c(c2)N(C)CCS3)CC1`, the viability in assay [1] is 87%; in assay [3] it was 87% (inactive); in assay [4], 109% (inactive); in assay [5] it was 92.2% (inactive); in assay [6] (setting [9]) it was 83.9%; in assay [6] (setting [10]), 92.2%. Also, the Her2 level in assay [2] was 92.5% (inactive). Moreover, the differential viability (reversal) in assay [6] (H69AR cells + 2 uM doxorubicin) is 8.3% (inactive). Besides, the inhibition in assay [7] is -4.21% (inactive); in assay [8], 4.92% (inactive).
For `COc1ccccc1OCC(=O)N1CCNC1=O`, the viability in assay [1] was 90%; in assay [3], 90% (inactive); in assay [4] it was 84% (inactive); in assay [5], 102% (inactive); in assay [6] (setting [9]), 90%; in assay [6] (setting [10]), 102%. Also, the Her2 level in assay [2] is 96.5% (inactive). In addition, the differential viability (reversal) in assay [6] (H69AR cells + 2 uM doxorubicin) is 12.2% (inactive). The values for the inhibition in assay [7] and in assay [8] were -1.73% (inactive) and -0.98% (inactive), respectively.
Consider `CC1CN(S(=O)(=O)c2cccc(C(=O)OCc3cc(=O)oc4cc(O)ccc34)c2)CC(C)O1` (stereo not given), for which the viability in assay [1] is 80.5%; in assay [3], 80.5% (inactive); in assay [4], 61.1% (inactive); in assay [5] it was 78.2% (inactive); in assay [6] (setting [9]), 62.1%; in assay [6] (setting [10]), 78.2%. In addition, in assay [2], the Her2 level was 87% (inactive). Further, the differential viability (reversal) in assay [6] (H69AR cells + 2 uM doxorubicin) was 16.1% (inactive). Also, the inhibition in assay [7] is -6% (inactive); in assay [8] it was -4.43% (inactive).
